Measured values as given in ChEMBL document CHEMBL3425441 (J Med Chem, 2015).

Columns and labels:
Serum [1] = assay: Drug uptake in C57/BL6 mouse serum at 25 mg/kg, iv measured after 8 hrs by LC/MS/MS analysis; assay type: ADME, organism-based; parameters: dose 25 mg/kg, route intravenous; details: in vivo
In short: (§1)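 Mouse PK: C57/BL6 mice, n = 2 per cohort per time point, 25 mg/kg given by tail vein injection or oral gavage; formulated at 5 mg/mL in 200 mg/mL HPβCD, pH 5.5. Mice sacrificed at set times, blood collected, EDTA plasma frozen at -80°C. Levels measured by LC/MS/MS (Polar-RP column, formic acid/methanol gradient, negative ESI) against an internal standard.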

[2] = Oral bioavailability in C57/BL6 mouse at 25 mg/kg by LC/MS/MS analysis; assay type: ADME, organism-based; details: in vivo
[3] = Cytotoxicity against dog GL1 cells assessed as cell death after 72 hrs by sulforhodamine B assay; assay type: functional, cell-based; details: Canis lupus familiaris
In short: (§2)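 Jurkat plated at 25,000 cells/well; GL-1 and EL4 at 15,000 cells/well. Nine half-log doses, 0.01–100 µM, in triplicate. SRB staining after TCA fixation, absorbance 510 nm. Percent death normalized to a positive death control (100%) and DMSO (0%). Logistic fit gives IC50, mean of three experiments ± s.e.m.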

[4] = AUC in C57/BL6 mouse at 25 mg/kg, po by LC/MS/MS analysis; assay type: ADME, organism-based; parameters: dose 25 mg/kg, route oral; details: plasma
U-937 [5] = assay: Induction of apoptosis in human U937 cells assessed as necrotic cells at 50 uM after 12 hrs by annexin V-FITC/propidium iodide staining-based flow cytometric analysis relative to control; assay type: functional
[6] = Cytotoxicity against human U937 cells assessed as cell death after 72 hrs by sulforhodamine B assay; details: U-937, 72 h
[7] = target: Caspase-3/Caspase-7 (Homo sapiens) (UniProt P42574+P55210); assay: Activation of Caspase 3/7 in human U937 cells assessed as cleavage of Ac-DEVD-AFC at 30 uM after 16 hrs by fluorescence assay relative to control; assay type: cell-based; details: U-937
Jurkat = assay: Cytotoxicity against human Jurkat cells assessed as cell death after 72 hrs by sulforhodamine B assay; assay type: functional, cell-based; in short: as §2
Mus musculus [8] = assay: Toxicity in C57BL/6 mouse at 200 mg/kg, ip measured over 24 hrs; assay type: organism-based; parameters: dose 200 mg/kg, route intraperitoneal; details: in vivo
In short: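 Tolerability: C57BL/6 mice aged 8-10 weeks, n = 3 per cohort, given a single 200 mg/kg i.p. dose formulated at 5 mg/mL in 200 mg/mL HPβCD, pH 5.5. Signs classed as excitatory or depressive and graded mild to severe.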

U-937 [9] = assay: Induction of apoptosis in human U937 cells assessed as viable cells at 50 uM after 12 hrs by annexin V-FITC/propidium iodide staining-based flow cytometric analysis (reference value: 96%); assay type: functional; details: U-937, 12 h, read-out: Activity
U-937 [10] = assay: Induction of apoptosis in human U937 cells assessed as early apoptotic cells at 50 uM after 12 hrs by annexin V-FITC/propidium iodide staining-based flow cytometric analysis (reference value: 2%); assay type: functional
EL4 = assay: Cytotoxicity against mouse EL4 cells assessed as cell death after 72 hrs by sulforhodamine B assay; assay type: functional, cell-based; details: EL4, 72 h; in short: as §2
Mus musculus [11] = assay: Elimination half life in C57/BL6 mouse at 25 mg/kg, iv and po by LC/MS/MS analysis; assay type: ADME, organism-based; parameters: dose 25 mg/kg, route oral; details: in vivo
[12] = Cytotoxicity against dog OSW cells assessed as cell death after 72 hrs by sulforhodamine B assay; assay type: functional, cell-based; details: Canis lupus familiaris
[13] = AUC in C57/BL6 mouse at 25 mg/kg, iv by LC/MS/MS analysis; assay type: ADME, organism-based; parameters: dose 25 mg/kg, route intravenous; details: plasma
[14] = Metabolic stability in rat liver microsomes at 10 uM after 3 hrs by LC/MS analysis; assay type: ADME; details: read-out: Stability
[15] = Metal chelating activity of the compound assessed as zinc complex formation after 5 mins by EGTA fluorescence titration Assay; assay type: physicochemical
U-937 [16] = assay: Induction of apoptosis in human U937 cells assessed as late apoptotic cells at 50 uM after 12 hrs by annexin V-FITC/propidium iodide staining-based flow cytometric analysis (reference value: 2%); assay type: functional
Serum [17] = assay: Drug uptake in C57/BL6 mouse serum at 25 mg/kg, iv measured after 5 to 6 hrs by LC/MS/MS analysis; assay type: ADME, organism-based; parameters: dose 25 mg/kg, route intravenous; details: in vivo; in short: as §1

Caspase-3/Caspase-7 (Homo sapiens), sequence (P42574 whole entry, looked up): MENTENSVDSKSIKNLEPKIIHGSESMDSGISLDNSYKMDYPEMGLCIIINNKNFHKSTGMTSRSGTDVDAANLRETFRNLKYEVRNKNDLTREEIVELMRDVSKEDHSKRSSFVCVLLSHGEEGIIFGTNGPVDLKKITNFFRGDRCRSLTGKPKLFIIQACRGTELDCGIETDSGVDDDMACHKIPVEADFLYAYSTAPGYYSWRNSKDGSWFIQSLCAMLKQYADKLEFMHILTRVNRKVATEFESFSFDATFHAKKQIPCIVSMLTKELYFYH
Caspase-3/Caspase-7 (Homo sapiens), sequence (P55210 whole entry, looked up): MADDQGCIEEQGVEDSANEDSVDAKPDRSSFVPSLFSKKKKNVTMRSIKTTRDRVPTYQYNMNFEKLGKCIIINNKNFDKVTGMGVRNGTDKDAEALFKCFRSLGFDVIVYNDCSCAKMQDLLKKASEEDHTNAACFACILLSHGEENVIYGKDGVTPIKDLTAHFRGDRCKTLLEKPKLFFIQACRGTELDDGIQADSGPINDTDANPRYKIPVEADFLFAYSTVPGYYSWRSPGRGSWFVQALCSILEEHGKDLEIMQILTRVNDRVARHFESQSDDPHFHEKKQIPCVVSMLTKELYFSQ

| SMILES | IC50 [6] [µM] | remaining at 3 h, 10 µM [14] [%] | also measured |
| --- | --- | --- | --- |
| C=CCc1cc(F)cc(/C=N/NC(=O)CN2CCN(C(=O)c3ccccc3)CC2)c1O | 8.6 | 93 | Drug uptake (Serum [1]): Active; bioavailability [2]: 8.5%; IC50 [3]: 3.4 µM; AUC [4]: 428 ng·h/mL; Activity (U-937 [5]): 7%; Activity [7]: 67%; IC50 (Jurkat): 4.1 µM; Activity (Mus musculus [8]): Non-toxic; viability at 50 µM (U-937 [9]): 54%; Activity (U-937 [10]): 20%; IC50 (EL4): 7.3 µM; beta t1/2 (Mus musculus [11]): 2.008 h; IC50 [12]: 10 µM; AUC [13]: 4850 ng·h/mL; Kd [15]: 0.00107 µM; Activity (U-937 [16]): 19% |
| C=CCc1cccc(/C=N/NC(=O)CN2CCN(C(=O)c3ccc(C(F)(F)F)cc3)CC2)c1O |  | 85 |  |
| C=CCc1cc(F)cc(/C=N/NC(=O)CN2CCN(Cc3ccc(C(F)(F)F)cc3)CC2)c1O |  | 49 |  |
| C=CCc1cc(F)cc(/C=N/NC(=O)CN2CCN(C(=O)c3ccc(C(F)(F)F)cc3)CC2)c1O |  | 90 |  |
| C=CCc1cccc(/C=N/NC(=O)CN2CCN(Cc3ccc(F)cc3)CC2)c1O | 11.1 | 31 |  |
| CCCc1cccc(/C=N/NC(=O)CN2CCN(Cc3ccc(C(F)(F)F)cc3)CC2)c1O |  | 15 |  |
| CCCc1cccc(/C=N/NC(=O)CN2CCN(C(=O)c3ccc(F)cc3)CC2)c1O | 7.3 | 69 |  |
| CCCc1cc(F)cc(/C=N/NC(=O)CN2CCN(C(=O)c3ccc(C#N)cc3)CC2)c1O |  | 66 | Drug uptake (Serum [1]): Active |
| CCCc1cc(F)cc(/C=N/NC(=O)CN2CCN(C(=O)c3ccccc3)CC2)c1O | 12.3 | 86 |  |
| C=CCc1cc(F)cc(/C=N/NC(=O)CN2CCN(Cc3ccc(F)cc3)CC2)c1O | 10.3 | 57 |  |
| C=CCc1cccc(/C=N/NC(=O)CN2CCN(Cc3ccc(S(N)(=O)=O)cc3)CC2)c1O |  | 84 | Drug uptake (Serum [17]): Not Active |
| C=CCc1cc(F)cc(/C=N/NC(=O)CN2CCN(C(=O)c3ccc(F)cc3)CC2)c1O | 8.5 | 92 | Activity (Mus musculus [8]): Toxic |
| C=CCc1cc(F)cc(/C=N/NC(=O)CN2CCN(C(=O)c3ccc(C#N)cc3)CC2)c1O |  | 95 | Drug uptake (Serum [1]): Active |
| C=CCc1cc(F)cc(/C=N/NC(=O)CN2CCN(Cc3ccc(S(N)(=O)=O)cc3)CC2)c1O |  | 89 |  |
| C=CCc1cccc(/C=N/NC(=O)CN2CCN(Cc3ccc(C#N)cc3)CC2)c1O | 13.7 | 48 |  |
| C=CCc1cc(F)cc(/C=N/NC(=O)CN2CCN(Cc3ccc(C#N)cc3)CC2)c1O | 12.7 | 65 |  |
| CCCc1cc(F)cc(/C=N/NC(=O)CN2CCN(Cc3ccc(F)cc3)CC2)c1O | 7.5 | 48 |  |
| C=CCc1cccc(/C=N/NC(=O)CN2CCN(C(=O)c3ccccc3)CC2)c1O | 12.1 | 89 |  |
| C=CCc1cccc(/C=N/NC(=O)CN2CCN(C(=O)c3ccc(F)cc3)CC2)c1O | 10.2 | 86 | Drug uptake (Serum [1]): Active; bioavailability [2]: 25.6%; IC50 [3]: 3 µM; AUC [4]: 1540 ng·h/mL; Activity (U-937 [5]): 2%; Activity [7]: 64%; IC50 (Jurkat): 4 µM; Activity (Mus musculus [8]): Non-toxic; viability at 50 µM (U-937 [9]): 49%; Activity (U-937 [10]): 27%; IC50 (EL4): 6.5 µM; beta t1/2 (Mus musculus [11]): 1.49 h; IC50 [12]: 9.3 µM; AUC [13]: 6040 ng·h/mL; Kd [15]: 0.00146 µM; Activity (U-937 [16]): 22% |
| O=C(CN1CCN(C(=O)c2ccc(F)cc2)CC1)N/N=C/c1cc(F)ccc1O | 15.3 | 86 |  |
| CCCc1cc(F)cc(/C=N/NC(=O)CN2CCN(C(=O)c3ccc(F)cc3)CC2)c1O | 7.5 | 67 | Activity (Mus musculus [8]): Toxic |

| SMILES | IC50 [6] [µM] | remaining at 3 h, 10 µM [14] [%] | also measured |
| --- | --- | --- | --- |
| O=C(CN1CCN(C(=O)c2ccccc2)CC1)N/N=C/c1cc(F)ccc1O | 15.7 | 88 |  |
| CCCc1cccc(/C=N/NC(=O)CN2CCN(Cc3ccc(S(N)(=O)=O)cc3)CC2)c1O |  | 61 |  |
| C=CCc1cccc(/C=N/NC(=O)CN2CCN(C(=O)c3ccc(C#N)cc3)CC2)c1O | 13.1 | 90 |  |
| CCCc1cccc(/C=N/NC(=O)CN2CCN(C(=O)c3ccc(C(F)(F)F)cc3)CC2)c1O |  | 64 |  |
| CCCc1cc(F)cc(/C=N/NC(=O)CN2CCN(Cc3ccccc3)CC2)c1O | 8.9 | 49 |  |
| CCCc1cccc(/C=N/NC(=O)CN2CCN(Cc3ccc(F)cc3)CC2)c1O | 10 | 24 |  |
| C=CCc1cccc(/C=N/NC(=O)CN2CCN(Cc3ccc(C(F)(F)F)cc3)CC2)c1O |  | 16 |  |
| C=CCc1cc(F)cc(/C=N/NC(=O)CN2CCN(Cc3ccccc3)CC2)c1O | 9.5 | 56 |  |
| O=C(CN1CCN(Cc2ccccc2)CC1)N/N=C/c1ccccc1 |  |  | Activity [7]: 3%; Kd [15]: > 1000 µM |
| N#Cc1ccc(C(=O)N2CCN(CC(=O)N/N=C/c3cc(F)ccc3O)CC2)cc1 | 15.3 | 88 |  |
| CCCc1cccc(/C=N/NC(=O)CN2CCN(Cc3ccccc3)CC2)c1O | 9.6 | 30 |  |
| CCCc1cccc(/C=N/NC(=O)CN2CCN(C(=O)c3ccc(C#N)cc3)CC2)c1O | 12.8 | 61 |  |
| CCCc1cccc(/C=N/NC(=O)CN2CCN(Cc3ccc(C#N)cc3)CC2)c1O | 9 | 30 |  |
| O=C(CN1CCN(Cc2ccc(C(F)(F)F)cc2)CC1)N/N=C/c1cc(F)ccc1O | 4.7 | 30 |  |
| CCCc1cc(F)cc(/C=N/NC(=O)CN2CCN(Cc3ccc(C(F)(F)F)cc3)CC2)c1O |  | 40 |  |
| O=C(CN1CCN(Cc2ccccc2)CC1)N/N=C/c1cc(F)ccc1O | 17 | 64 |  |
| CCCc1cc(F)cc(/C=N/NC(=O)CN2CCN(Cc3ccc(C#N)cc3)CC2)c1O | 11.2 | 49 |  |
| O=C(CN1CCN(C(=O)c2ccc(C(F)(F)F)cc2)CC1)N/N=C/c1cc(F)ccc1O | 8.7 | 87 | Activity (Mus musculus [8]): Non-toxic |
| CCCc1cc(F)cc(/C=N/NC(=O)CN2CCN(Cc3ccc(S(N)(=O)=O)cc3)CC2)c1O |  | 62 |  |
| CCCc1cccc(/C=N/NC(=O)CN2CCN(C(=O)c3ccccc3)CC2)c1O | 9.4 | 71 |  |
| CCCc1cc(F)cc(/C=N/NC(=O)CN2CCN(C(=O)c3ccc(C(F)(F)F)cc3)CC2)c1O |  | 64 |  |
